Assay results from different studies.
Each line is one published result; the experiments were not run side by side.
ABL1 H396P non-phosphorylated: Tyrosine-protein kinase ABL1, non-phosphorylated (ABL1, Homo sapiens, UniProt P00519, H396P)
ABL1 T315I phosphorylated: Tyrosine-protein kinase ABL1, phosphorylated (ABL1, Homo sapiens, UniProt P00519, T315I)
ABL1 Y253F: Tyrosine-protein kinase ABL1 (ABL1, Homo sapiens, UniProt P00519, Y253F)
ABL1 E255K phosphorylated: Tyrosine-protein kinase ABL1, phosphorylated (ABL1, Homo sapiens, UniProt P00519, E255K)
ABL1 F317I phosphorylated: Tyrosine-protein kinase ABL1, phosphorylated (ABL1, Homo sapiens, UniProt P00519, F317I)
ABL1 Q252H non-phosphorylated: Tyrosine-protein kinase ABL1, non-phosphorylated (ABL1, Homo sapiens, UniProt P00519, Q252H)
ABL1 M351T phosphorylated: Tyrosine-protein kinase ABL1, phosphorylated (ABL1, Homo sapiens, UniProt P00519, M351T)
ABL1 phosphorylated: Tyrosine-protein kinase ABL1, phosphorylated (ABL1, Homo sapiens, UniProt P00519)
ABL1 F317L phosphorylated: Tyrosine-protein kinase ABL1, phosphorylated (ABL1, Homo sapiens, UniProt P00519, F317L)

Compound	target	test	conditions	remaining binding [%]
c1cncc(-c2cccc(Nc3nccc(NC4CCCCC4)n3)c2)c1	ABL1 H396P non-phosphorylated	binding, competition with immobilised ligand	10 µM	9
COc1cnc(Nc2cccc(S(N)(=O)=O)c2)nc1N1CCN(c2ccccc2)CC1	ABL1 T315I phosphorylated	binding, competition with immobilised ligand	1 µM	88
COc1ccnn2ncc(-c3ccnc(N(C)C)n3)c12	ABL1 Y253F	binding	1 µM	79
CN(C)C(=O)Cn1cc(-c2nc(C3(c4ccc(-c5cnc(N)nc5)cc4)CC3)no2)cn1	ABL1 E255K phosphorylated	binding, competition with immobilised ligand	1 µM	100
CCN1CCN(Cc2ccc(C(=O)Nc3ccc(C)c(Oc4ccc5c(c4)CC(=O)N5)c3)cc2C(F)(F)F)CC1	Tyrosine-protein kinase ABL1, phosphorylated (ABL1, Homo sapiens, UniProt P00519, Q252H)	binding, competition with immobilised ligand	1 µM	49
C=CC(=O)N1CCC(C(=O)NCC(=O)N2CCN(c3nc(-c4cnc(N)nc4C(F)F)nc(N4CCOCC4)n3)CC2)CC1	ABL1 T315I phosphorylated	binding, competition with immobilised ligand	1 µM	82
CNC(=O)[C@@H]1CC[C@@H](n2c(-c3ccc4cnccc4c3)nc3ccc(C(=O)NCc4cccc(C(N)=O)c4)cc32)C1	ABL1 F317I phosphorylated	binding, competition with immobilised ligand	1 µM	100
O=C(c1ccc(Nc2ncc(Cl)c(-c3cc4ccccc4s3)n2)cc1)N1CCC(N2CCCC2)CC1	ABL1 Q252H non-phosphorylated	binding, competition with immobilised ligand	1 µM	7.5
O=C(N1CCS(=O)(=O)CC1)N1C[C@H](c2ccc(OC(F)(F)F)cc2)C[C@H](c2nc(C3CC3)no2)C1	ABL1 T315I phosphorylated	cell-free assay, competition with immobilised ligand	1 µM	100
COc1ncc2cc3ccccc3nc2c1C#N	Tyrosine-protein kinase ABL1, phosphorylated (ABL1, Homo sapiens, UniProt P00519, H396P)	cell-free assay, competition with immobilised ligand	5 µM	97
O=C(Nc1c[nH]nc1C(=O)NC1CCNCC1)c1cc(F)cc(F)c1	ABL1 M351T phosphorylated	binding, competition with immobilised ligand	1 µM	100
CN(C)c1nccc(-c2cnc3ncccn23)n1	ABL1 Y253F	binding	1 µM	41
O=C(c1ccc(Nc2ncc(Cl)c(-c3ccc(Cl)s3)n2)cc1)N1CCC(N2CCCC2)CC1	ABL1 F317I phosphorylated	binding, competition with immobilised ligand	1 µM	87
O=C(NCC1CCOCC1)c1n[nH]cc1NC(=O)c1c(F)cccc1F	ABL1 phosphorylated	binding, competition with immobilised ligand	1 µM	85
N[C@H]1CCN(c2nccc(-c3cnn4ncccc34)n2)C1	Tyrosine-protein kinase ABL1 (ABL1, Homo sapiens, UniProt P00519, F317L)	binding	1 µM	100
C[C@H](c1ccc(F)cc1)N(Cc1cccc(C(=O)O)c1)C(=O)c1cnc2ccccc2c1	ABL1 F317L phosphorylated	cell-free assay, competition with immobilised ligand	1 µM	99
Nc1ncc2c(n1)-c1c([nH]c3ccc(C#CC4CC4)cc13)CCCC2	ABL1 F317L phosphorylated	binding, competition with immobilised ligand	1 µM	88
O=C(c1ccc(Nc2nccc(-c3cc4ccccc4s3)n2)cc1)N1CCC(N2CCCC2)CC1	Tyrosine-protein kinase ABL1, non-phosphorylated (ABL1, Homo sapiens, UniProt P00519, T315I)	binding, competition with immobilised ligand	1 µM	2
CN(C)c1ncc(F)c(-c2cnn3ncccc23)n1	Tyrosine-protein kinase ABL1 (ABL1, Homo sapiens, UniProt P00519, E255K)	binding	1 µM	66
O=C(NCCCN1CCOCC1)c1ccc(Nc2ncc(Cl)c(-c3ccc(Cl)s3)n2)cc1	ABL1 phosphorylated	binding, competition with immobilised ligand	1 µM	36
CN([C@@H]1CCc2c(CC(=O)O)c3cc(S(C)(=O)=O)ccc3n2C1)S(=O)(=O)c1ccc(F)cc1	ABL1 H396P non-phosphorylated	cell-free assay, competition with immobilised ligand	1 µM	55
CN(CCCC(F)(F)F)c1nccc(-c2cnn3ncccc23)n1	Tyrosine-protein kinase ABL1 (ABL1, Homo sapiens, UniProt P00519, Q252H)	binding	1 µM	100
O=C(NCc1ncc(C(F)(F)F)cc1Cl)c1ccc2c(c1)C1(CCS(=O)(=O)CC1)[C@@H](C1CC1)N2S(=O)(=O)c1ccc(F)cc1	ABL1 Q252H non-phosphorylated	cell-free assay, competition with immobilised ligand	1 µM	100
O=C(NCCCN1CCOCC1)c1ccc(Nc2nccc(-c3cc4ccccc4s3)n2)cc1	ABL1 F317L phosphorylated	binding, competition with immobilised ligand	1 µM	75
CN1CCN(c2cnc3c(C4CCN(C(=O)c5ccc(OC(F)(F)F)cc5N)CC4)ncnc3c2)CC1	ABL1 E255K phosphorylated	binding, competition with immobilised ligand	1 µM	98
COc1cnc(Nc2cccc(S(N)(=O)=O)c2)nc1N1CCN(c2ccccc2)C(=O)C1	ABL1 M351T phosphorylated	binding, competition with immobilised ligand	1 µM	84
O=C1NC(c2ccccn2)Sc2ccccc21 (stereo not drawn)	ABL1 phosphorylated	cell-free assay, competition with immobilised ligand	1 µM	72
C[C@@H](c1ccc(-n2cnc3c(N)ncnc32)cc1)N1CCc2nn(C)c(Cc3ccccc3)c2C1=O	ABL1 M351T phosphorylated	binding, competition with immobilised ligand	0.1 µM	49
O=C(Nc1cnc(Oc2ccc(F)cc2)nc1)N1CCc2ncccc2[C@@H]1c1ccc(F)cc1	ABL1 phosphorylated	cell-free assay, competition with immobilised ligand	1 µM	94
Cc1cnc(Nc2ccc(C(=O)N3CCC(N4CCCC4)CC3)cc2)nc1-c1cc2ccccc2s1	ABL1 H396P non-phosphorylated	binding, competition with immobilised ligand	1 µM	0.1
